Test results published in ChEMBL document CHEMBL1152796, “Azole antimicrobial pharmacophore-based tetrazoles: synthesis and biological evaluation as potential antimicrobial and anticonvulsant agents” (Bioorg Med Chem, 2009).
In brackets after ≈: the same amount, converted by molar mass. Activity calls are given as the source filed them. The calls are words filed in the database; no cut-off is given here.

Assays:
Mus musculus [1] = test: Anticonvulsant activity in Wister albino mouse assessed as protection against subcutaneous metrazole-induced seizures at 100 mg/kg, ip administered 30 mins before metrazole challenge measured after 30 mins; assay type: functional; details: route intraperitoneal
Outline: (§1)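 Wistar albino mice, either sex, 25–30 g, 3 months old, in groups of six. Compounds in DMSO were given ip at 30, 100 or 300 mg/kg; vehicle-only controls. After 30 min, metrazole 100 mg/kg in DMSO was injected sc at the posterior midline. Protection meant absence of any clonic spasm lasting ≥5 s; scored as protected/tested.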

Pseudomonas aeruginosa [2] = test: Antibacterial activity against Pseudomonas aeruginosa ATCC 27853 at 1 mg/mL after 24 hrs by agar diffusion method; assay type: functional; details: ATCC 27853, 24 h, read-out: Diameter of inhibition zone
Outline: (§2)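 Agar disc diffusion: 5 mm sterile paper discs soaked in 1 mg/mL test solution in DMSO were placed on agar seeded with the organism, in triplicate, with a DMSO-only control. Bacterial plates were incubated at 37 °C for 24 h and fungal plates for 7 days. Read-out was the average inhibition-zone diameter in mm. Fungi were clinical isolates.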

Trichophyton rubrum = test: Antifungal activity against Trichophyton rubrum isolate after 72 hrs by twofold serial dilution method; assay type: functional, organism-based
Candida tropicalis = test: Antifungal activity against Candida tropicalis isolate after 72 hrs by twofold serial dilution method; assay type: functional, organism-based
Aspergillus fumigatus [3] = test: Antifungal activity against Aspergillus fumigatus isolate at 1 mg/mL after 7 days by agar diffusion method; assay type: functional; details: 168 h, read-out: Diameter of inhibition zone; outline: as §2
Candida albicans [4] = test: Antifungal activity against Candida albicans isolate at 1 mg/mL after 7 days by twofold serial dilution method; assay type: functional; details: 168 h, read-out: Diameter of inhibition zone
Mus musculus [5] = test: Anticonvulsant activity in Wister albino mouse assessed as protection against subcutaneous metrazole-induced seizures at 30 mg/kg, ip administered 30 mins before metrazole challenge measured after 30 mins; assay type: functional; outline: as §1
Aspergillus niger = test: Antifungal activity against Aspergillus niger isolate after 72 hrs by twofold serial dilution method; assay type: functional, organism-based
Pseudomonas aeruginosa [6] = test: Antibacterial activity against Pseudomonas aeruginosa ATCC 27853 after 24 to 48 hrs by twofold serial dilution method; assay type: functional
Outline: (§3)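 Broth microdilution in Müller–Hinton broth. DMSO stocks at 800 were diluted twofold from 400 down to 6.25. Wells received 10^6 CFU/mL bacterial suspension and were incubated at 36 °C for 24–48 h, with controls. MIC was read per well. Duplicate assays; run only for compounds giving inhibition zones ≥14 mm.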

Mus musculus [7] = test: Anticonvulsant activity in Wister albino mouse assessed as protection against maximal electroshock-induced seizures at 100 mg/kg, ip administered 30 mins before metrazole challenge measured after 30 mins; assay type: functional; details: route intraperitoneal
Staphylococcus aureus [8] = test: Antibacterial activity against Staphylococcus aureus ATCC 6538 after 24 to 48 hrs by twofold serial dilution method; assay type: functional; outline: as §3
Bacillus subtilis [9] = test: Antibacterial activity against Bacillus subtilis NRRL B-14819 after 24 to 48 hrs by twofold serial dilution method; assay type: functional; outline: as §3
Klebsiella pneumoniae [10] = test: Antibacterial activity against Klebsiella pneumoniae isolate after 24 to 48 hrs by twofold serial dilution method; assay type: functional; outline: as §3
Mus musculus [11] = test: Anticonvulsant activity in Wister albino mouse assessed as protection against subcutaneous metrazole-induced seizures at 300 mg/kg, ip administered 30 mins before metrazole challenge measured after 30 mins; assay type: functional; outline: as §1
Micrococcus luteus [12] = test: Antibacterial activity against Micrococcus luteus ATCC 21881 after 24 to 48 hrs by twofold serial dilution method; assay type: functional; outline: as §3
Klebsiella pneumoniae [13] = test: Antibacterial activity against Klebsiella pneumoniae isolate at 1 mg/mL after 24 hrs by agar diffusion method; assay type: functional; details: read-out: Diameter of inhibition zone; outline: as §2
Bacillus subtilis [14] = test: Antibacterial activity against Bacillus subtilis NRRL B-14819 at 1 mg/mL after 24 hrs by agar diffusion method; assay type: functional; details: read-out: Diameter of inhibition zone; outline: as §2
Pichia kudriavzevii = test: Antifungal activity against Candida krusei isolate after 72 hrs by twofold serial dilution method; assay type: functional, organism-based
Escherichia coli [15] = test: Antibacterial activity against Escherichia coli ATCC 25922 at 1 mg/mL after 24 hrs by agar diffusion method; assay type: functional; details: ATCC 25922, 24 h, read-out: Diameter of inhibition zone; outline: as §2
Staphylococcus aureus [16] = test: Antibacterial activity against Staphylococcus aureus ATCC 6538 at 1 mg/mL after 24 hrs by agar diffusion method; assay type: functional; details: ATCC 6538, 24 h, read-out: Diameter of inhibition zone; outline: as §2
Micrococcus luteus [17] = test: Antibacterial activity against Micrococcus luteus ATCC 21881 at 1 mg/mL after 24 hrs by agar diffusion method; assay type: functional; details: ATCC 21881, 24 h, read-out: Diameter of inhibition zone; outline: as §2
Escherichia coli [18] = test: Antibacterial activity against Escherichia coli ATCC 25922 after 24 to 48 hrs by twofold serial dilution method; assay type: functional; outline: as §3
Mus musculus [19] = test: Anticonvulsant activity in Wister albino mouse assessed as protection against maximal electroshock-induced seizures at 300 mg/kg, ip administered 30 mins before metrazole challenge measured after 30 mins; assay type: functional; details: route intraperitoneal
Mus musculus [20] = test: Toxicity in Wister albino mouse assessed as death following tonic extension at 100 mg/kg, ip; assay type: organism-based; parameters: dose 100 mg/kg, route intraperitoneal; details: in vivo
Outline: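 Wistar albino mice of either sex (25–30 g, 3 months), six per group. Compound was dissolved in DMSO and given ip 30 min before the maximal electroshock test, with solvent-only controls. Corneas received 0.5% xylocaine; 6 Hz, 0.2-ms pulses were given for 3 s at 6–64 mA. Animals were observed 30 min after dosing, and deaths following tonic extension were recorded.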

Aspergillus fumigatus [21] = test: Antifungal activity against Aspergillus fumigatus isolate after 72 hrs by twofold serial dilution method; assay type: functional
Candida albicans [22] = test: Antifungal activity against Candida albicans isolate after 72 hrs by twofold serial dilution method; assay type: functional

Compound | Activity (Mus musculus [1]) [%] | zone of inhibition at 1000 µg/mL (Pseudomonas aeruginosa [2]) [mm] | Activity (Trichophyton rubrum) | Activity (Candida tropicalis) | zone of inhibition at 1000 µg/mL (Aspergillus fumigatus [3]) [mm] | zone of inhibition at 1000 µg/mL (Candida albicans [4]) [mm] | Activity (Mus musculus [5]) [%] | Activity (Aspergillus niger) | MIC (Pseudomonas aeruginosa [6]) [µg/mL] | Activity (Mus musculus [7]) [%] | MIC (Staphylococcus aureus [8]) [µg/mL] | MIC (Bacillus subtilis [9]) [µg/mL] | MIC (Klebsiella pneumoniae [10]) [µg/mL] | Activity (Mus musculus [11]) [%] | MIC (Micrococcus luteus [12]) [µg/mL] | zone of inhibition at 1000 µg/mL (Klebsiella pneumoniae [13]) [mm] | zone of inhibition at 1000 µg/mL (Bacillus subtilis [14]) [mm] | Activity (Pichia kudriavzevii) | zone of inhibition at 1000 µg/mL (Escherichia coli [15]) [mm] | zone of inhibition at 1000 µg/mL (Staphylococcus aureus [16]) [mm] | other results
O=C(COC(Cn1nnc(-c2ccccc2)n1)c1ccc(Cl)cc1)NNC(=S)Nc1ccccc1 (stereo unspecified) | 80 | ≥ 14 | inactive | inactive | ≥ 14 | ≥ 14 | 0 | inactive | ≥ 200 | 67 | 50 (≈ 98.4 µM) | 100 (≈ 197 µM) | ≥ 200 | 0 | ≥ 200 | ≥ 14 | ≥ 14 | inactive | ≥ 14 | ≥ 14 | zone of inhibition at 1000 µg/mL (Micrococcus luteus [17]): ≥ 14 mm; MIC (Escherichia coli [18]): ≥ 200 µg/mL
O=C(Cn1nnnc1Cc1ccccc1)c1ccc(Cl)cc1 | 50 |  |  |  |  |  | 0 |  |  | 50 |  |  |  | 0 |  |  |  |  |  |  | Activity (Mus musculus [19]): 0%
OC(Cn1nnnc1Cc1ccccc1)c1ccc(Cl)cc1 (stereo unspecified) | 100 |  |  |  |  |  | 0 |  |  | 67 |  |  |  | 50 |  |  |  |  |  |  | 
O=C(Cn1nnc(-c2ccccc2)n1)c1ccc(Cl)cc1 | 0 |  |  |  |  |  |  |  |  | 0 |  |  |  |  |  |  |  |  |  |  | Activity (Mus musculus [20]): Toxic
Clc1ccccc1C(c1ccccc1)(c1ccccc1)n1ccnc1 [CLOTRIMAZOLE] |  |  |  |  |  |  |  |  |  |  |  |  |  |  |  |  |  |  |  |  | MIC (Aspergillus fumigatus [21]): 12.5 µg/mL (≈ 36.2 µM); MIC (Candida albicans [22]): 6.25 µg/mL (≈ 18.1 µM)
Sc1nnc(COC(Cn2nnnc2Cc2ccccc2)c2ccc(Cl)cc2)o1 (stereo unspecified) |  | ≥ 14 | inactive | inactive | ≥ 14 | ≥ 14 |  | inactive | ≥ 200 |  | 50 (≈ 117 µM) | 100 (≈ 233 µM) | ≥ 200 |  | 100 (≈ 233 µM) | ≥ 14 | ≥ 14 | inactive | ≥ 14 | ≥ 14 | MIC (Aspergillus fumigatus [21]): ≥ 200 µg/mL; MIC (Candida albicans [22]): 100 µg/mL (≈ 233 µM); zone of inhibition at 1000 µg/mL (Micrococcus luteus [17]): ≥ 14 mm; MIC (Escherichia coli [18]): ≥ 200 µg/mL
